# Test results published in ChEMBL document CHEMBL1154120, “Synthesis and properties of nucleoside derivatives acylated by chemically stable 2-(trimethylsilyl)benzoyl group” (Bioorg Med Chem, 2009).
# How the values were obtained:
# Assay type in all cases: physicochemical
# [1] = Chemical stability in NH3-EtOH (9:1, v/v) at 55 deg C assessed as time taken for complete hydrolysis
# Method in brief: (§1)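 Nucleoside derivatives carrying 2-substituted benzoyl masking groups were kept in the basic solution. The time until hydrolysis was complete was recorded. Substrates showing no change over a 24 h observation window were scored as stable at 24 h.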
# [2] = Chemical stability in 0.5 M NaOH/EtOH solution at room temperature assessed as time taken for complete hydrolysis; method in brief: as §1
# [3] = Chemical stability in NH3-EtOH (9:1, v/v) at room temperature assessed as time taken for complete hydrolysis; method in brief: as §1
# [4] = Chemical stability in 2 M NaOH/EtOH solution at room temperature assessed as time taken for complete hydrolysis; method in brief: as §1
# [5] = Chemical stability in 1.5 M NaOMe/MeOH solution at room temperature assessed as time taken for complete hydrolysis; method in brief: as §1
Stability [1] [h],Stability [2] [h],Stability [3] [h],Stability [4] [h],Stability [5] [h],SMILES
> 24,24,> 24,4,,Cc1cn([C@H]2C[C@H](O)[C@@H](COC(=O)c3ccccc3C(C)(C)C)O2)c(=O)[nH]c1=O
10,1,24,0.25,,Cc1ccccc1C(=O)OC[C@H]1O[C@@H](n2cc(C)c(=O)[nH]c2=O)C[C@@H]1O
8,,48,,,C[Si](C)(C)c1ccccc1C(=O)O[C@@H]1[C@H](O)[C@@H](CO)O[C@H]1n1ccc(=O)[nH]c1=O
> 24,24,> 24,4,,Cc1cn([C@H]2C[C@H](O)[C@@H](COC(=O)c3ccccc3[Si](C)(C)C)O2)c(=O)[nH]c1=O
> 24,,,> 24,> 24,C[Si](C)(C)c1ccccc1C(=O)Nc1ccn([C@H]2C[C@H](O)[C@@H](CO)O2)c(=O)n1
4,,12,,,Cc1cn([C@H]2C[C@H](O)[C@@H](COC(=O)C=C[Si](C)(C)C)O2)c(=O)[nH]c1=O
